Source: ChEMBL document CHEMBL1275272, “Synthesis, characterization and antimicrobial activity of some disubstituted 1,3,4-oxadiazoles carrying 2-(aryloxymethyl)phenyl moiety” (2010)
Values after ≈ are worked out from the molar mass of the structure shown.

Columns and labels:
Assay type in all cases: functional
Staphylococcus aureus = assay: Antibacterial activity against Staphylococcus aureus after 16 to 18 hrs by serial dilution method; settings: for MIC: Staphylococcus aureus
Outline: (§1)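 The test compound was dissolved in DMF and serially diluted. A standard drop of the prepared microbial culture was added to each dilution, and tubes were incubated at 37 °C for 16–18 h. MIC was taken as the highest dilution that stayed clear with no visible turbidity.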

Escherichia coli = assay: Antibacterial activity against Escherichia coli after 16 to 18 hrs by serial dilution method; settings: for MIC: Escherichia coli; outline: as §1
Pseudomonas aeruginosa = assay: Antibacterial activity against Pseudomonas aeruginosa after 16 to 18 hrs by serial dilution method; settings: for MIC: Pseudomonas aeruginosa; outline: as §1
Klebsiella pneumoniae = assay: Antibacterial activity against Klebsiella pneumoniae after 16 to 18 hrs by serial dilution method; settings: for MIC: Klebsiella pneumoniae
Talaromyces marneffei = assay: Antifungal activity against Penicillium marneffei after 16 to 18 hrs by serial dilution method; settings: for MIC: Talaromyces marneffei; outline: as §1
[1] = system: Trichophyton mentagrophytes; assay: Antifungal activity against Trichophyton mentagrophytes after 16 to 18 hrs by serial dilution method; settings: for MIC: Trichophyton mentagrophytes
Aspergillus flavus = assay: Antifungal activity against Aspergillus flavus after 16 to 18 hrs by serial dilution method; settings: for MIC: Aspergillus flavus; outline: as §1
Aspergillus fumigatus = assay: Antifungal activity against Aspergillus fumigatus after 16 to 18 hrs by serial dilution method; settings: for MIC: Aspergillus fumigatus

Row | MIC (Staphylococcus aureus) [µg/mL] | MIC (Escherichia coli) [µg/mL] | MIC (Pseudomonas aeruginosa) [µg/mL] | MIC (Klebsiella pneumoniae) [µg/mL] | MIC (Talaromyces marneffei) [µg/mL] | MIC [1] [µg/mL] | MIC (Aspergillus flavus) [µg/mL] | MIC (Aspergillus fumigatus) [µg/mL] | Structure (SMILES) | inhibition zone (IZ) (Staphylococcus aureus) [mm] | inhibition zone (IZ) (Escherichia coli) [mm] | inhibition zone (IZ) (Pseudomonas aeruginosa) [mm] | inhibition zone (IZ) (Klebsiella pneumoniae) [mm] | inhibition zone (IZ) (Talaromyces marneffei) [mm] | inhibition zone (IZ) [1] [mm] | inhibition zone (IZ) (Aspergillus flavus) [mm] | inhibition zone (IZ) (Aspergillus fumigatus) [mm]
1 | 12.5 (≈ 29.6 µM) | 12.5 (≈ 29.6 µM) | 12.5 (≈ 29.6 µM) | 12.5 (≈ 29.6 µM) | 12.5 (≈ 29.6 µM) | 12.5 (≈ 29.6 µM) | 12.5 (≈ 29.6 µM) | 12.5 (≈ 29.6 µM) | Cc1ccccc1OCc1ccccc1-c1nnc(SCc2ccc(Cl)cc2)o1 | 11 | 11 | 11 | 11 | 11 | 11 | 11 | 11
2 | 12.5 (≈ 33.7 µM) | 12.5 (≈ 33.7 µM) | 12.5 (≈ 33.7 µM) | 12.5 (≈ 33.7 µM) | 12.5 (≈ 33.7 µM) | 12.5 (≈ 33.7 µM) | 12.5 (≈ 33.7 µM) | 12.5 (≈ 33.7 µM) | Cc1ccc(OCc2ccccc2-c2nnc(-c3cc(C)cc(C)c3)o2)cc1 | 11 | 11 | 11 | 11 | 11 | 11 | 11 | 11
3 | 25 (≈ 59.3 µM) | 25 (≈ 59.3 µM) | 25 (≈ 59.3 µM) | 25 (≈ 59.3 µM) | 25 (≈ 59.3 µM) | 25 (≈ 59.3 µM) | 25 (≈ 59.3 µM) | 25 (≈ 59.3 µM) | Cc1ccc(OCc2ccccc2-c2nnc(-c3cccc(Br)c3)o2)cc1 | <10 | <10 | <10 | <10 | <10 | <10 | <10 | <10
4 | 25 (≈ 59.3 µM) | 25 (≈ 59.3 µM) | 25 (≈ 59.3 µM) | 25 (≈ 59.3 µM) | 25 (≈ 59.3 µM) | 25 (≈ 59.3 µM) | 25 (≈ 59.3 µM) | 25 (≈ 59.3 µM) | Cc1cccc(OCc2ccccc2-c2nnc(-c3cccc(Br)c3)o2)c1 | <10 | <10 | <10 | <10 | <10 | <10 | <10 | <10
5 | 25 (≈ 66.3 µM) | 25 (≈ 66.3 µM) | 25 (≈ 66.3 µM) | 25 (≈ 66.3 µM) | 25 (≈ 66.3 µM) | 25 (≈ 66.3 µM) | 25 (≈ 66.3 µM) | 25 (≈ 66.3 µM) | Cc1ccccc1OCc1ccccc1-c1nnc(-c2ccc(Cl)cc2)o1 | <10 | <10 | <10 | <10 | <10 | <10 | <10 | <10
6 | 12.5 (≈ 31.4 µM) | 12.5 (≈ 31.4 µM) | 12.5 (≈ 31.4 µM) | 12.5 (≈ 31.4 µM) | 12.5 (≈ 31.4 µM) | 12.5 (≈ 31.4 µM) | 12.5 (≈ 31.4 µM) | 12.5 (≈ 31.4 µM) | Cc1ccc(OCc2ccccc2-c2nn(CN3CCOCC3)c(=S)o2)cc1 | 11 | 11 | 11 | 11 | 11 | 11 | 11 | 11
7 | 25 (≈ 46.8 µM) | 25 (≈ 46.8 µM) | 25 (≈ 46.8 µM) | 25 (≈ 46.8 µM) | 25 (≈ 46.8 µM) | 25 (≈ 46.8 µM) | 25 (≈ 46.8 µM) | 25 (≈ 46.8 µM) | Cc1ccccc1OCc1ccccc1-c1nn(CNc2ccc(Cl)cc2C(=O)C(F)(F)F)c(=S)o1 | <10 | <10 | <10 | <10 | <10 | <10 | <10 | <10
8 | 25 (≈ 76.6 µM) | 25 (≈ 76.6 µM) | 25 (≈ 76.6 µM) | 25 (≈ 76.6 µM) | 25 (≈ 76.6 µM) | 25 (≈ 76.6 µM) | 25 (≈ 76.6 µM) | 25 (≈ 76.6 µM) | CCSc1nnc(-c2ccccc2COc2cccc(C)c2)o1 | <10 | <10 | <10 | <10 | <10 | <10 | <10 | <10
9 | 12.5 (≈ 29.6 µM) | 12.5 (≈ 29.6 µM) | 12.5 (≈ 29.6 µM) | 12.5 (≈ 29.6 µM) | 12.5 (≈ 29.6 µM) | 12.5 (≈ 29.6 µM) | 12.5 (≈ 29.6 µM) | 12.5 (≈ 29.6 µM) | Cc1ccc(OCc2ccccc2-c2nnc(SCc3ccc(Cl)cc3)o2)cc1 | 11 | 11 | 11 | 11 | 11 | 11 | 11 | 11
